Measured values as given in ChEMBL document CHEMBL1811881, “Development of 3-substituted-androsterone derivatives as potent inhibitors of 17β-hydroxysteroid dehydrogenase type 3” (Bioorg Med Chem, 2011).
Active and inactive are the calls of the source. No cut-off for these calls is given here.

Key:
[1] = target: T1, Androgen receptor (Mus musculus) (UniProt P19091); test: Activation of androgen receptor in androgen-sensitive (AR+) mouse Shionogi cells assessed as stimulation of cell proliferation after 10 days relative to control
T1 sequence (whole entry): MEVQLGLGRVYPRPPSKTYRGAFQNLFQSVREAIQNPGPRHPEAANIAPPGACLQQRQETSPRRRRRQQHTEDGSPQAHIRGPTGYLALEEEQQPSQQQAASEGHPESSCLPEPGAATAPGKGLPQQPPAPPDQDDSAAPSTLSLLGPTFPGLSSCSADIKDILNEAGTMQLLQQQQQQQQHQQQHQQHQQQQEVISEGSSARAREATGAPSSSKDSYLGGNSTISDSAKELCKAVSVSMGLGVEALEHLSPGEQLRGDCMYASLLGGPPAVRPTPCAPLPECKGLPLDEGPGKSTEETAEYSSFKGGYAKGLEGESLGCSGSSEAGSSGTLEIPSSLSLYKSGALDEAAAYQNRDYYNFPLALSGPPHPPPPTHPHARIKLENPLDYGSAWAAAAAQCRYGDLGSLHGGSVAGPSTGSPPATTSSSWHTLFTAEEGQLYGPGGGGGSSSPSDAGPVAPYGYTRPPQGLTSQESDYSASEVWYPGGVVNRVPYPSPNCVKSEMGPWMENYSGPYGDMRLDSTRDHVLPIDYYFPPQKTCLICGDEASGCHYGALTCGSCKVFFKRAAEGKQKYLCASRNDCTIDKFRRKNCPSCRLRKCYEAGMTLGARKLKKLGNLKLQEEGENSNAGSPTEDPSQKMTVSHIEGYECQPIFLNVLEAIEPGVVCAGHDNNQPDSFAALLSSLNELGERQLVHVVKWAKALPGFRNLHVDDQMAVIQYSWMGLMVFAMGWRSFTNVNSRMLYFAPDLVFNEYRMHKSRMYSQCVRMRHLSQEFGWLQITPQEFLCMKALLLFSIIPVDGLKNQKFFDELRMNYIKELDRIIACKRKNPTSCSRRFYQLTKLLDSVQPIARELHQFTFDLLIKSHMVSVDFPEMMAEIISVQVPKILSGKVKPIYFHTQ
Outline: (§1)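 Androgen-sensitive (AR+) Shionogi cells. Inhibitors and reference compounds were each tested at 0.1 and 1.0 µM. Androgenicity is reported as % cell proliferation versus control, with basal proliferation set to 100%. DHT (0.1 µM) served as androgen reference and hydroxyflutamide as antiandrogen. Data are mean ± SEM of one experiment in triplicate.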

[2] = target: T2, 17-beta-hydroxysteroid dehydrogenase type 3 (Homo sapiens, UniProt P37058); test: Inhibition of 17Beta-HSD3 expressed in intact HEK293 cells assessed as transformation of [14C]-4-androstene-3,17-dione into [14C]-testosterone in presence of NADPH after 1 hr incubation; format: cell-based
T2 sequence (P37058 whole entry): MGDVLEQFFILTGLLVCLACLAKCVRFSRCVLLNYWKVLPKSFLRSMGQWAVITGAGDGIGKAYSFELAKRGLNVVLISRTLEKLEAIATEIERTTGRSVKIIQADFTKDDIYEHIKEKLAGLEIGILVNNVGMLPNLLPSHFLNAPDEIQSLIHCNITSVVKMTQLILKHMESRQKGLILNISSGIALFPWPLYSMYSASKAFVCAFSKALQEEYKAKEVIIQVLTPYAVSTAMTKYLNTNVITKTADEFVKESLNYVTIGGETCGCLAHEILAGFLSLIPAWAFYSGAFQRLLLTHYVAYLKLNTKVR
Outline: (§2)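 HEK-293 cells were grown in MEM with 10% FBS at 37 °C under 5% CO2, seeded at 200,000 cells/well, and transfected with 2 µg/well of a 17β-HSD3 expression plasmid. Intact cells then got 50 nM [4-14C]-4-androstene-3,17-dione plus inhibitor in ethanol (0.5% v/v) for 1 h. Radiolabelled steroids were extracted from the medium and quantified. Triplicate; % transformation was used to derive IC50.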

[3] = target: T3, 17-beta-hydroxysteroid dehydrogenase type 3 (Homo sapiens) (UniProt P37058); test: Inhibition of 17Beta-HSD3 expressed in homogenized HEK293 cells assessed as transformation of [14C]-4-androstene-3,17-dione into [14C]-testosterone in presence of NADPH at 0.01 uM; format: cell-based
T3 sequence (whole entry): T2 sequence (P37058 whole entry)
Outline: (§3)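 HEK-293 cells overexpressing 17β-HSD3 were briefly homogenized. The enzyme assay measured conversion of 50 nM [4-14C]-4-androstene-3,17-dione to [14C]-testosterone with NADPH in excess (5 mM). Inhibitor was dissolved in ethanol, and the ethanol-only control was used to derive % inhibition at each concentration. Error 10%.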

[4] = target: T3, 17-beta-hydroxysteroid dehydrogenase type 3 (Homo sapiens); test: Inhibition of 17Beta-HSD3 expressed in homogenized HEK293 cells assessed as transformation of [14C]-4-androstene-3,17-dione into [14C]-testosterone in presence of NADPH at 0.1 uM; format: cell-based; outline: as §3
[5] = target: T1, Androgen receptor (Mus musculus); test: Activation of androgen receptor in androgen-sensitive (AR+) mouse Shionogi cells assessed as stimulation of cell proliferation after 10 days at 1 uM relative to control; outline: as §1
[6] = target: T3, 17-beta-hydroxysteroid dehydrogenase type 3 (Homo sapiens); test: Inhibition of 17Beta-HSD3 expressed in intact HEK293 cells assessed as transformation of [14C]-4-androstene-3,17-dione into [14C]-testosterone in presence of NADPH at 0.1 uM after 1 hr incubation; format: cell-based; outline: as §2
[7] = target: T3, 17-beta-hydroxysteroid dehydrogenase type 3 (Homo sapiens); test: Inhibition of 17Beta-HSD3 expressed in homogenized HEK293 cells assessed as transformation of [14C]-4-androstene-3,17-dione into [14C]-testosterone in presence of NADPH at 1 uM; format: cell-based; outline: as §3
[8] = target: T3, 17-beta-hydroxysteroid dehydrogenase type 3 (Homo sapiens); test: Inhibition of 17Beta-HSD3 expressed in intact HEK293 cells assessed as transformation of [14C]-4-androstene-3,17-dione into [14C]-testosterone in presence of NADPH at 1 uM after 1 hr incubation; format: cell-based; outline: as §2

SMILES | Activity [1] | IC50 [2] [nM] | inhibition [3] [%] | inhibition [4] [%] | Activity [5] | inhibition [6] [%] | inhibition [7] [%] | inhibition [8] [%]
CC(C)(O)C(=O)Nc1ccc([N+](=O)[O-])c(C(F)(F)F)c1 | inactive | – | – | – | – | – | – | –
C[C@]12CC[C@@]3(C[C@@H]1CC[C@@H]1[C@@H]2CC[C@]2(C)C(=O)CC[C@@H]12)CN(CCC(CN1CCOCC1)OC(=O)C1CCCCC1)C(=O)O3 (some centres undefined) | inactive | 51 | – | – | – | – | – | –
C[C@@H]1CN(S(=O)(=O)c2ccccc2C(F)(F)F)[C@@H](C)CN1C[C@@]1(O)CC[C@@]2(C)[C@@H](CC[C@@H]3[C@@H]2CC[C@]2(C)C(=O)CC[C@@H]32)C1 | – | 6 | 55 | 92 | inactive | 84 | – | –
CCN(Cc1ccccc1)C[C@@]1(O)CC[C@@]2(C)[C@@H](CC[C@@H]3[C@@H]2CC[C@]2(C)C(=O)CC[C@@H]32)C1 | – | – | 42 | 85 | 314% | 86 | 90 | 94
